Calls of active or inactive are those of the source. The calls are words filed in the database; no cut-off is given here.
Columns and labels:
Leishmania mexicana [1] = assay: Reduction in Leishmania mexicana infection in mouse J774 macrophage at 2 uM; format: functional; parameters: scale not given: the % may be the effect or the level left
How it was run: (§1)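 J774 macrophages (1 × 10^5 per well) allowed to adhere overnight, then infected with 1 × 10^6 L. mexicana promastigotes (MNYC/BCZ/62/M379) overnight at 33 °C. After washing, treated with compound or 1% DMSO vehicle for 3 days at 33 °C, methanol-fixed and Giemsa-stained. Percent reduction of infection is relative to controls; average ± range of two experiments.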

Leishmania sp. = assay: Inhibition of Leishmania tarentolae tubulin assembly; format: functional
How it was run: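 Purified L. tarentolae tubulin at 1.5 mg/mL in […] pH 6.9 with 1 mM MgCl2, 1 mM EGTA, 10% DMSO and 1 mM GTP, incubated at 30 °C with or without compound (2 or 20 µM tested). Assembly followed as turbidity at 351 nm.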

Leishmania donovani [2] = assay: Cell cycle arrest in Leishmania donovani promastigotes by accumulation at G2/S phase at 2 uM; format: functional, organism-based; conditions: in the assay text read “G2/M phase” for “G2/S phase”
How it was run: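 L. donovani promastigotes at 5 × 10^6 cells/mL in RPMI-based promastigote medium with 10% HI-FBS, treated or given vehicle (1% DMSO) for 2 days at 25 °C. Cells then methanol-fixed and stained with propidium iodide (10 µg/mL) with Triton X-100 and RNase A. DNA content per cell measured by flow cytometry; histograms representative of three experiments.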

Leishmania mexicana [3] = assay: Reduction in Leishmania mexicana infection in mouse J774 macrophage at 4 uM; format: functional; parameters: scale not given: the % may be the effect or the level left; how it was run: as §1
Leishmania donovani [4] = assay: Reduction in Leishmania donovani load in infected BALB/c mouse at 50 mg/kg/day, ip; format: functional; conditions: route intraperitoneal
How it was run: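 BALB/c mice, 12 weeks old, infected i.v. (tail vein) with 1 × 10^7 hamster-spleen-derived L. donovani amastigotes. After 7 days, dosed i.p. daily for 5 days in 0.5% methylcellulose/0.1% Tween-80/10% DMSO in water; vehicle controls run. Killed 4 days after treatment. Liver burden scored as LDUs from Giemsa-stained smears; mean ± SD of five mice.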

Leishmania donovani [5] = assay: Antileishmanial activity against Leishmania donovani axenic amastigotes; format: functional, organism-based
How it was run: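 L. donovani axenic amastigotes (MHOM/SD/62/1S-CL2D), adapted from promastigotes and kept at 37 °C in amastigote medium. 6 × 10^4 cells per well, 2-fold compound dilution series, 3 days at 37 °C in 5% CO2. Growth read by tetrazolium (CellTiter) absorbance at 490 nm. IC50 taken from a four-parameter dose-response fit; three or more separate experiments, error given as SD.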

Leishmania mexicana [6] = assay: Reduction in Leishmania mexicana infection in mouse J774 macrophage at 8 uM; format: functional; parameters: scale not given: the % may be the effect or the level left; how it was run: as §1
Vero = assay: Antiproliferative activity against Vero cell; format: functional, cell-based; conditions: Chlorocebus sabaeus
How it was run: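 Vero cells grown in alpha-MEM with Glutamax-I, 10% heat-inactivated FBS, penicillin/streptomycin. 1 × 10^3 cells per well seeded with compounds over a 2-fold dilution series, run like the amastigote assay: 3 days at 37 °C, humidified, 5% CO2. Growth read by tetrazolium (CellTiter) absorbance at 490 nm. IC50 from four-parameter dose-response fit; three or more separate experiments.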

Leishmania mexicana [7] = assay: Reduction in Leishmania mexicana infection in mouse J774 macrophage at 25 nM; format: functional; parameters: scale not given: the % may be the effect or the level left; how it was run: as §1
Leishmania mexicana [8] = assay: Reduction in Leishmania mexicana infection in mouse J774 macrophage at 50 nM; format: functional; parameters: scale not given: the % may be the effect or the level left; how it was run: as §1
Leishmania mexicana [9] = assay: Reduction in Leishmania mexicana infection in mouse J774 macrophage at 125 nM; format: functional; parameters: scale not given: the % may be the effect or the level left; how it was run: as §1

| IC50 (Leishmania donovani [5]) | SMILES | other results |
| --- | --- | --- |
| 0.5 µM | Cc1cc(Sc2c([N+](=O)[O-])cc(C(F)(F)F)cc2[N+](=O)[O-])c(Cl)cc1Cl | Activity (Leishmania mexicana [1]): 13%; Activity (Leishmania sp.): inactive; Activity (Leishmania donovani [2]): inactive; Activity (Leishmania mexicana [3]): 43%; Activity (Leishmania donovani [4]): 1583; Activity (Leishmania mexicana [6]): 68%; IC50 (Vero): 5.3 µM |
| > 100 µM | CC(=O)c1ccc(OCc2ccc(Cl)c(Cl)c2)c([N+](=O)[O-])c1 |  |
| 21 µM | Cc1cc(C(=O)O)c(Sc2nccn2-c2ccc(Cl)cc2Cl)nc1C#N |  |
| 72 µM | O=S(=O)(c1ccc(Cl)cc1)N1CCCN(Cc2ccc(Cl)cc2Cl)CC1 |  |
| > 100 µM | CSc1cccc(-n2c(S)nnc2CCc2ccc(O)cc2)c1 |  |
| > 100 µM | O=C(O)c1ccccc1C(=O)NCCNc1ccc(C(F)(F)F)cn1 |  |
| > 100 µM | O=C(CSCc1cccc(C(F)(F)F)c1)c1ccc(OCc2ccc(F)cc2)cc1 |  |
| 37 µM | OC(CNCc1ccc(Cl)cc1Cl)Cn1c(-c2ccc(F)cc2)cc2ccccc21 (stereo not drawn) |  |
| 66.6 µM | Cc1nc(-c2ccc(S(=O)(=O)Nc3ccc(Br)cc3Cl)s2)cs1 |  |
| > 100 µM | COc1cc(C2SCCS2)cc(Br)c1Oc1cc(C)c(C(F)(F)F)cc1[N+](=O)[O-] |  |
| 25 µM | O=S(=O)(Nc1ccc(Oc2ccc(C(F)(F)F)cc2)cc1)c1cc(Cl)c(Cl)cc1Cl |  |
| 2.5 µM | CCCN(CCC)c1c([N+](=O)[O-])cc(S(=O)(=O)Nc2cccc(F)c2)cc1[N+](=O)[O-] |  |
| 80 µM | O=[N+]([O-])c1ccc(Oc2c(Cl)cccc2Cl)c(Cl)c1Oc1c(Cl)cccc1Cl |  |

The remaining lines, values behind:

| SMILES | IC50 (Leishmania donovani [5]) | other results |
| --- | --- | --- |
| Cc1cc(S(=O)(=O)c2c([N+](=O)[O-])cc(C(F)(F)F)cc2[N+](=O)[O-])c(Cl)cc1Cl | 2.3 µM | IC50 (Vero): 24 µM |
| COc1ccc([N+](=O)[O-])c(OC)c1C(=O)NCCCn1ccnc1 | > 100 µM |  |
| C[C@@H]1[C@H](O)[C@@H](C)/C=C/C=C/C=C/C=C/C=C/C=C/C=C/[C@H](O[C@@H]2O[C@H](C)[C@@H](O)[C@H](N)[C@@H]2O)C[C@@H]2O[C@](O)(C[C@@H](O)C[C@@H](O)[C@H](O)CC[C@@H](O)C[C@@H](O)CC(=O)O[C@H]1C)C[C@H](O)[C@H]2C(=O)O [AMPHOTERICIN B] |  | Activity (Leishmania mexicana [7]): 44%; Activity (Leishmania mexicana [8]): 76%; Activity (Leishmania mexicana [9]): 96% |
| CCCCN(CCCC)c1c([N+](=O)[O-])cc(S(=O)(=O)Nc2cccc(F)c2)cc1[N+](=O)[O-] | 5.7 µM |  |
| COc1ccccc1NC(=O)CSCc1cnc(C)c(O)c1O | > 100 µM |  |
| O=C1NC(=O)c2c1ccc(Sc1c(Cl)cccc1Cl)c2[N+](=O)[O-] | 60 µM |  |
| CCCCN(CCCC)c1c([N+](=O)[O-])cc(S(=O)(=O)Nc2ccc(F)cc2)cc1[N+](=O)[O-] | 5.6 µM |  |
| COc1ccc(CCNc2ccc(C(F)(F)F)cc2[N+](=O)[O-])cc1OC | > 100 µM |  |
| Cc1cc(Sc2nnc3oc(O)cc(C)c2-3)c(C)cc1Cl | 39 µM |  |
| Cc1cc(C)c(-n2nnnc2SCc2ccc(C(F)(F)F)cc2)c(C)c1 | 32 µM |  |
